Several values for one entry are separate records, joined by “and”; a condition that tells them apart may be missing. Equal entries are not always repeated. Values belong to the compound of their own block, whether it stands above or below them.
Key:
[1] = tested on: human stem-cell-derived motor neurons carrying the ALS-causing SOD1^A4V mutation; test: Motor neuron CPA survival assay, SOD1^A4V ALS motor neurons
[2] = tested on: TNFα release in LPS-stimulated mouse N9 microglial cells; test: TNFα ELISA in LPS-stimulated N9 microglia; type: cell-based; conditions: for EC50: Mus musculus, N9, 24 h, read-out: EC50 for decrease of TNFα secretion
Procedure, shortened: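 N9 mouse microglia were plated at 8000 cells/well on gelatin in DMEM/10% FBS. At 24 h, cells were treated with LPS (E. coli O111:B4) plus test compound at stated concentrations. 24 h later, medium TNFα was measured by ELISA (A450, 540 nm correction). Viability of remaining cells was checked by AlamarBlue, 4 h at 37°C. n = 2 wells; means ± SEM.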

MLK1 = MLK1 (Homo sapiens, UniProt P80192); test: Cell-free radiolabeled ATP kinase assay; type: biochemical; conditions: single concentration
MLK1, sequence (P80192 whole entry): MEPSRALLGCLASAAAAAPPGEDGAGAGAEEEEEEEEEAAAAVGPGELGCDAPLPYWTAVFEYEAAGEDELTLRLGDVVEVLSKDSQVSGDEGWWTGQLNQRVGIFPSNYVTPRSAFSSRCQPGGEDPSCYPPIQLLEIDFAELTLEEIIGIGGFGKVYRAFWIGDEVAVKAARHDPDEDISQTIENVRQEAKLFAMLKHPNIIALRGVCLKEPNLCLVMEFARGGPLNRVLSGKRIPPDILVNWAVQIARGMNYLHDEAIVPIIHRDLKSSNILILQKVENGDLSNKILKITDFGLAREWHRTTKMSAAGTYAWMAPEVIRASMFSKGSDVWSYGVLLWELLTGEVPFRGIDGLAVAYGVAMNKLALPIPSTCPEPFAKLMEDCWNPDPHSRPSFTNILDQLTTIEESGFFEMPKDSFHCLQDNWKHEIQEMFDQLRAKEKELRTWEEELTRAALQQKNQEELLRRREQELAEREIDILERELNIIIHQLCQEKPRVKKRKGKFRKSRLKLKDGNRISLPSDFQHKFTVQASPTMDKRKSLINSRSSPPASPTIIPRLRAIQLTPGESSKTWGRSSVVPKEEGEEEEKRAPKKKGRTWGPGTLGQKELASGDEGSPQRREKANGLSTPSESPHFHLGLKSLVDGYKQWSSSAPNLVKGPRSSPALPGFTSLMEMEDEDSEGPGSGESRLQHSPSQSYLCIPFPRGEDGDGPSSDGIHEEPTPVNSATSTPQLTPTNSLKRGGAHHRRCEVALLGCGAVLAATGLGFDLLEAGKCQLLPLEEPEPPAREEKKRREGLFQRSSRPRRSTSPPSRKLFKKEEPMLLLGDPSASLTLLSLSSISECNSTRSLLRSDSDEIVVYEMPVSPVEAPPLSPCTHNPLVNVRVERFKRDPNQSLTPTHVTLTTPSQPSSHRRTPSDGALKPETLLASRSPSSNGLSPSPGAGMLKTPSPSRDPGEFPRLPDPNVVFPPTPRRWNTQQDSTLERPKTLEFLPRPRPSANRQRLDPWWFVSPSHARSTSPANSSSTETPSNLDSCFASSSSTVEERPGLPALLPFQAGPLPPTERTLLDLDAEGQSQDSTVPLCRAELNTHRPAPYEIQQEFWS
Procedure, shortened: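 MLK1 radiometric HotSpot assay: recombinant kinase and substrate at 25°C with ATP plus 33P-ATP at 10 μM final, 120 min, spotted on P81 paper and washed. Single-dose panel run at 0.1 μM; IC50 series for MLK1 spanned 0.002–1 μM in 2-fold steps. Read-out is % remaining activity versus DMSO.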

MLK3 = MLK3 (Homo sapiens, UniProt Q16584); test: Cell-free radiolabeled ATP kinase assay; type: biochemical; conditions: for activity at MLK3: single concentration, cell-free
MLK3, sequence (Q16584 whole entry): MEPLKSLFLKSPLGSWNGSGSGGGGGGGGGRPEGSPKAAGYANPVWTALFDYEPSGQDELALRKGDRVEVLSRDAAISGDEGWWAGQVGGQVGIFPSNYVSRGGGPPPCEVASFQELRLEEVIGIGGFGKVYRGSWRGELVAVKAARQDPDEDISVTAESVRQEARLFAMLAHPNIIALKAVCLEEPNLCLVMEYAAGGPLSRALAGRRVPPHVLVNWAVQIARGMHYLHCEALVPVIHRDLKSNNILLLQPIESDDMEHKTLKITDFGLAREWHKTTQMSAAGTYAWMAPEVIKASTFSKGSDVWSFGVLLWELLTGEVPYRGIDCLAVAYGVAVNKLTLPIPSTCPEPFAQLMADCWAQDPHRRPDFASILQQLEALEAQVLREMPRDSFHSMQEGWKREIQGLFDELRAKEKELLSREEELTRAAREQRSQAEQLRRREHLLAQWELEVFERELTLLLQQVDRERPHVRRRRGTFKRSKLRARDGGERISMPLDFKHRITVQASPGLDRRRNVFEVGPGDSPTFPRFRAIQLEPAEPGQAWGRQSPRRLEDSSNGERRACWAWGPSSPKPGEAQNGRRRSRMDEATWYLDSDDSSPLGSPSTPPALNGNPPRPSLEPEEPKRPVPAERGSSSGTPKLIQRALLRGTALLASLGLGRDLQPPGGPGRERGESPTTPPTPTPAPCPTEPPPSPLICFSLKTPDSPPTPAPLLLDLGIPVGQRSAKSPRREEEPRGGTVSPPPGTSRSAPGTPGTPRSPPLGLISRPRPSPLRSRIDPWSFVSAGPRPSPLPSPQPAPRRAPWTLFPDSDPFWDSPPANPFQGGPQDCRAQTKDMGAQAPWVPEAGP

HGK [3] = molecular target: HGK (Homo sapiens, UniProt O95819); test: Cell-free radiolabeled ATP kinase assay; type: biochemical
HGK (Homo sapiens, UniProt O95819), sequence (O95819 whole entry): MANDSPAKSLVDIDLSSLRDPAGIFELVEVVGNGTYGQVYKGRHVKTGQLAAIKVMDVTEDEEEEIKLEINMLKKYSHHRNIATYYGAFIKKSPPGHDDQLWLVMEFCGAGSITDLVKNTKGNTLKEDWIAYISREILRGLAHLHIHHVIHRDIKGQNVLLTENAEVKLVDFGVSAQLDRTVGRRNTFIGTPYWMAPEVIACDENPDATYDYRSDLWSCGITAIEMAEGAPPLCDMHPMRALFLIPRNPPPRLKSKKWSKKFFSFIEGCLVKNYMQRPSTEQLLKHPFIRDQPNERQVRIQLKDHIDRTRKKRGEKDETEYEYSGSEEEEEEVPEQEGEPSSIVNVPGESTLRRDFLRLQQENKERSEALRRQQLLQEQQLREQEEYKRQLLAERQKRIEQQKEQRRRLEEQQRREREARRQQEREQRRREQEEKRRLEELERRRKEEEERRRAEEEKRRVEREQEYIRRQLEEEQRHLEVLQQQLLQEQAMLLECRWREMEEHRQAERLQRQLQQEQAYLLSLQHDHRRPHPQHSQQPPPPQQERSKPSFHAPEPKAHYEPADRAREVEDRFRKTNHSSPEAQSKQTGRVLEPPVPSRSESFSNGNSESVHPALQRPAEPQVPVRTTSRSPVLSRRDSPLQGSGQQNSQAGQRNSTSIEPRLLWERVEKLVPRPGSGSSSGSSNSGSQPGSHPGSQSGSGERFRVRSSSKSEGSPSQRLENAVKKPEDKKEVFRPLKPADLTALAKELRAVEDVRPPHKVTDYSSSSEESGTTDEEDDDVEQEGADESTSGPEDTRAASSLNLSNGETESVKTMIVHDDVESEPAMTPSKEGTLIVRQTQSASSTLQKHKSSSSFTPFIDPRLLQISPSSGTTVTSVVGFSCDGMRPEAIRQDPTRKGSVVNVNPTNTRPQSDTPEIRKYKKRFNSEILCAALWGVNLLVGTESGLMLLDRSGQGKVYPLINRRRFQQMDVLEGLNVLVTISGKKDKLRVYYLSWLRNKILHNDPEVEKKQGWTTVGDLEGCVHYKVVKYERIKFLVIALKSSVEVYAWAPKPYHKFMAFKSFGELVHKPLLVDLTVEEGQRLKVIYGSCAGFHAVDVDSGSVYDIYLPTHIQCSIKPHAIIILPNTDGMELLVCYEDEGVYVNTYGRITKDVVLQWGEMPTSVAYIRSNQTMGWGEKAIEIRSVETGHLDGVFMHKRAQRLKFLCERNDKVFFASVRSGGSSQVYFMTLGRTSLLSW
Procedure, shortened: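 Recombinant HGK and substrate with test compound in radiometric HotSpot assay at 25°C: ATP plus 33P-ATP at 10 μM final, 120 min, then spotted on P81 filter paper and washed. IC50 from 10 concentrations, 0.0002–0.1 μM in 2-fold steps. Otherwise single concentrations were used; the 371-kinase panel was run at 0.1 μM. Activity is % remaining versus DMSO alone.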

[4] = tested on: motor neurons differentiated from human induced pluripotent stem cells derived from a healthy patient; test: Motor neuron CPA survival assay, healthy-patient iPSC-derived motor neurons; type: cell-based; conditions: CPA-treated healthy human motor neurons, 72 h
[5] = tested on: kinases assayed in cell-free conditions; test: Kinase selectivity score from published cell-free panels; type: biochemical
[6] = In vivo pharmacokinetics, IP injection or oral gavage; set-up: species or system mouse; conditions: for Brain AUC / Brain mean Cmax / Kp at 3 h / Cmax: mouse; for Brain AUC / Brain mean Cmax: ± SEM; for Kp at 3 h / Cmax: male, B6SJLF1/J; for Kp at 3 h: brain and plasma; for Cmax: plasma
Procedure, shortened: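 Dosing solution: DMSO stock diluted to 2 mg/mL in 40% PEG-400 plus 55% of a 20% hydroxypropyl-β-cyclodextrin solution. Given at 10 mg/kg IP or by oral gavage to 8-week-old male wild-type B6SJLF1/J mice, n = 3 per route per time point. At 15 min, 3, 8 or 24 h: trunk blood (EDTA 50 mM final, plasma) and fresh brain taken. Analysed by LC-MS against calibration curves; means ± SEM.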

JNK pathway = test: Western blots of JNK pathway in CPA-treated motor neurons; type: cell-based, mouse; conditions: western blot
Procedure, shortened: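 Day-6 embryoid bodies from mouse ES cells (HB9::GFP reporter, human SOD1 transgene; RA 1 μM + SAG 0.5 μM) were given CPA 10 μM plus test compound 0.5 μM for 4 h, then lysed in HEPES/Triton/SDS buffer. Immunoblots used phospho-JNK (Thr183/Tyr185), phospho-c-Jun (Ser63), phospho-MKK4 (Ser257), total proteins and cleaved caspase 3 at 1:1000, with GAPDH at 1:3000. Signals normalised to GAPDH, phospho to total, and expressed as % of CPA; n = 2 differentiations; unpaired two-tailed t-tests.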

[7] = tested on: CPA-treated motor neurons; test: CPA-treated motor neurons, PKC/ABL inhibitors; type: cell-based; conditions: data not shown
[8] = tested on: HIV-mediated microgliosis in the brain; conditions: mice, ref Marker et al. (2013), cited from earlier work
HGK [9] = conditions: 1 μM; ref Goodfellow et al., 2013; cited from earlier work
[10] = ref Goodfellow et al. (2013); cited from earlier work
SOD1^G93A mutant rats = conditions: late-stage SOD1^G93A mutant rats; ref Trias et al., 2016; cited from earlier work
[11] = tested on: mouse stem cell-derived motor neurons; conditions: CPA-treated; ref Thams et al., 2019; cited from earlier work
[12] = ref Tang et al., 2012; cited from earlier work
[13] = CPA-treated SOD1^A4V motor neurons
[14] = CPA 10 μM + compound 0.5 μM, 4 h

SMILES: CN1CC2CCC(C1)N2Cc1ccc(-c2cnc3[nH]cc(-c4cccc5[nH]ncc45)c3c2)cc1 [12e, 4-(5-(4-((3-Methyl-3,8-diazabicyclo[3.2.1]octan-8-yl)methyl)phenyl)-1H-pyrrolo[2,3-b]pyridin-3-yl)-1H-indazole]
neuroprotection in CPA survival assay [1, 13]: highly neuroprotective
effect on TNFα release at 0.5 μM ([2]; 0.5 μM, LPS-stimulated N9 microglia): did not inhibit TNFα release
effect on TNFα levels ([2]; LPS-stimulated N9 microglia): did not significantly decrease TNFα levels
inhibition of MLK1 (MLK1): inability to inhibit MLK3 and MLK1
activity at MLK3 (MLK3): little activity at MLK3
inhibition of HGK activity (HGK [3]; single concentration, cell-free): strongly inhibited HGK activity

SMILES: Nc1ncc(C(=O)NC2CN(C(=O)C3CC3)C2)c2ccc(-c3cccc(F)c3)nc12 [GNE-495]
rescue of CPA toxicity / neuroprotection [4]: neuroprotective
selectivity score (kinases with <20% activity remaining / total kinases assayed) ([5]; 1 μM, cell-free, calculated from published data, ref Ndubaku et al., 2015): 0.01

Brain AUC ([6]; 10 mg/kg IP): 11570 (±1655) μg/L•h
Brain mean Cmax ([6]; 10 mg/kg IP): 1162 (±91.99) μg/kg
Brain AUC ([6]; 10 mg/kg OG): 8429 (±1458) μg/L•h
Brain mean Cmax ([6]; 10 mg/kg OG): 658.9 (±257.7) μg/kg
brain Cmax ([6]; IP-injected animals, 10 mg/kg): 1162 ng/g and 2.60 μM
Kp at 3 h ([6]; ip, 10 mg/kg): 3
Kp at 3 h ([6]; oral, 10 mg/kg): 3.3
Cmax ([6]; ip, 10 mg/kg): 454 ng/mL
Cmax ([6]; po, 10 mg/kg): 184 ng/mL
EC50 [2]: ~470 nM
activity at MLK3 (MLK3): slightly decreased inhibition of MLK3
IC50 (HGK [3]): 0.3 nM
SMILES: OCCN1CCN(Cc2ccc(-c3cnc4[nH]cc(-c5cccc(Cl)c5)c4c3)cc2)CC1 [Prostetin/12k, 2-(4-(4-(3-(3-Chlorophenyl)-1H-pyrrolo[2,3-b]pyridin-5-yl)benzyl)piperazin-1-yl)ethan-1-ol]
concentration at which maximum efficacy (Emax) was observed [1, 13]: 0.5 µM
EC50 ([1]; Homo sapiens, Neuron, 72 h, read-out: EC50 in motor neuron survival assay): 100 nM
inhibition of JNK pathway components (JNK pathway; Fig. S2): effectively inhibit the same JNK pathway components as compound 1
concentrations that significantly attenuated TNFα release ([2]; LPS-stimulated N9 microglia): ≥ 0.5 µM
potency relative to compound 1 (fold less potent) ([2]; suppression of TNFα release): ~ 5 x

SMILES: CS(=O)(=O)O.Cn1cc(C2=C(c3cn(CCCSC(=N)N)c4ccccc34)C(=O)NC2=O)c2ccccc21 [Ro-318220 mesylate]
protection of CPA-treated motor neurons [7]: mildly protective

SMILES: COc1cc(Nc2c(C#N)cnc3cc(OCCCN4CCN(C)CC4)c(OC)cc23)c(Cl)cc1Cl [bosutinib]
protection of CPA-treated motor neurons [7]: mildly protective

SMILES: CN1CCN(Cc2ccc(-c3cnc4[nH]cc(-c5ccc6[nH]ccc6c5)c4c3)cc2)CC1 [compound 1, 3-(1H-Indol-5-yl)-5-(4-((4-methylpiperazin-1-yl)methyl)phenyl)-1H-pyrrolo[2,3-b]pyridine, reference compound]
Brain AUC ([6]; 10 mg/kg IP): 1568 (±147.1) μg/L•h
Brain mean Cmax ([6]; 10 mg/kg IP): 208.8 (±10.21) μg/kg
Brain AUC ([6]; 10 mg/kg OG): 567.2 (±110.5) μg/L•h
Brain mean Cmax ([6]; 10 mg/kg OG): 83.35 (±21.40) μg/kg
Kp at 3 h ([6]; ip, 10 mg/kg): 0.23
Kp at 3 h ([6]; oral, 10 mg/kg): 0.19
Cmax ([6]; ip, 10 mg/kg): 972 ng/mL
Cmax ([6]; po, 10 mg/kg): 476 ng/mL
maximum motor neuron survival compared to untreated controls ([1]; CPA 33 μM, 72 h, CPA alone ~10%): 102%
concentration at which maximum efficacy (Emax) was observed [1, 13]: 1 µM
JNK activation (phospho-JNK Thr183/Tyr185) compared to CPA alone (JNK pathway; [14]): significantly decreased JNK activation
phosphorylation of MKK4 at Ser257 (JNK pathway; [14]): attenuated the phosphorylation
EC50 [2]: 200 nM
rescue of CPA toxicity / neuroprotection [4]: neuroprotective
IC50 (MLK3): 18.6 nM
effect on HIV-mediated microgliosis in the brain ([8]; IP 10 mg/kg twice a day for 28 days): attenuate Human Immunodeficiency Virus (HIV)-mediated microgliosis
tolerability over long-term dosing [8]: well-tolerated
inhibition of HGK activity (HGK [9]): > 99%
bioavailability (%F) as measured in the plasma [10]: 41
selectivity score (kinases with <20% activity remaining / total kinases assayed) ([5]; similar conditions, based on data from ref Goodfellow et al. (2013)): 0.36
IC50 (HGK [3]): 5.93 nM

SMILES: Cc1ccc(NC(=O)c2ccc(CN3CCN(C)CC3)cc2)cc1Nc1nc(-c2cccnc2)cs1 [masitinib]
effect on microgliosis and disease progression (SOD1^G93A mutant rats): attenuate microgliosis and slow disease progression

SMILES: CCN(CC)CCNC(=O)c1c(C)[nH]c(/C=C2\C(=O)Nc3ccc(F)cc32)c1C [sunitinib]
protection of motor neurons from ER stress [11]: protect motor neurons from ER stress
blood-brain barrier crossing [12]: does not readily cross the blood-brain barrier

— paper PMC7253076 (Cell chemical biology, 2019)
